Data: ChEMBL document CHEMBL2086304, “Synthesis and in vitro antimycobacterial and isocitrate lyase inhibition properties of novel 2-methoxy-2'-hydroxybenzanilides, their thioxo analogues and benzoxazoles” (Eur J Med Chem, 2012)
In brackets after ≈: the same amount, converted by molar mass.

Experiments:
[1] = test system: Mycobacterium tuberculosis; experiment: Antimycobacterial activity against Mycobacterium tuberculosis 331/88 after 14 days by micromethod; format: functional; details: 331/88, 336 h
Method in brief: (§1)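 Inocula: M. tuberculosis My 331/88 at 10^-3 dilution, M. avium My 330/88 at 10^-5, M. kansasii My 235/80 and clinical isolate 6509/96 at 10^-4. Compounds added in DMSO at 1000 down to 0.5 (twofold series). Read at 14 and 21 days, plus 7 days for M. kansasii. MIC taken as lowest concentration inhibiting growth.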

[2] = test system: Mycobacterium tuberculosis; experiment: Antimycobacterial activity against Mycobacterium tuberculosis 331/88 after 21 days by micromethod; format: functional; details: 331/88, 504 h; method in brief: as §1
[3] = test system: Mycobacterium avium; experiment: Antimycobacterial activity against isoniazid resistance Mycobacterium avium 330/88 after 14 days by micromethod; format: functional; details: 330/88, 336 h; method in brief: as §1
[4] = test system: Mycobacterium avium; experiment: Antimycobacterial activity against isoniazid resistance Mycobacterium avium 330/88 after 21 days by micromethod; format: functional; details: 330/88, 504 h; method in brief: as §1
[5] = test system: Mycobacterium kansasii; experiment: Antimycobacterial activity against Mycobacterium kansasii 6509/96 clinical isolate after 7 days by micromethod; format: functional; details: 6509/96, 168 h; method in brief: as §1
[6] = test system: Mycobacterium kansasii; experiment: Antimycobacterial activity against isoniazid resistance Mycobacterium kansasii 225/80 after 7 days by micromethod; format: functional; details: 225/80, 168 h
[7] = test system: Mycobacterium kansasii; experiment: Antimycobacterial activity against isoniazid resistance Mycobacterium kansasii 225/80 after 14 days by micromethod; format: functional; details: 225/80, 336 h
[8] = test system: Mycobacterium kansasii; experiment: Antimycobacterial activity against isoniazid resistance Mycobacterium kansasii 225/80 after 21 days by micromethod; format: functional; details: 225/80, 504 h
[9] = test system: Mycobacterium kansasii; experiment: Antimycobacterial activity against Mycobacterium kansasii 6509/96 clinical isolate after 14 days by micromethod; format: functional; details: 6509/96, 336 h; method in brief: as §1
[10] = test system: Mycobacterium kansasii; experiment: Antimycobacterial activity against Mycobacterium kansasii 6509/96 clinical isolate after 21 days by micromethod; format: functional; details: 6509/96, 504 h; method in brief: as §1
[11] = biological target: T1, Isocitrate lyase (Mycobacterium tuberculosis) (UniProt P9WKK7); experiment: Inhibition of Mycobacterium tuberculosis H37Rv isocitrate lyase expressed in Escherichia coli HB101 at 10 umol/L
T1 sequence (whole entry): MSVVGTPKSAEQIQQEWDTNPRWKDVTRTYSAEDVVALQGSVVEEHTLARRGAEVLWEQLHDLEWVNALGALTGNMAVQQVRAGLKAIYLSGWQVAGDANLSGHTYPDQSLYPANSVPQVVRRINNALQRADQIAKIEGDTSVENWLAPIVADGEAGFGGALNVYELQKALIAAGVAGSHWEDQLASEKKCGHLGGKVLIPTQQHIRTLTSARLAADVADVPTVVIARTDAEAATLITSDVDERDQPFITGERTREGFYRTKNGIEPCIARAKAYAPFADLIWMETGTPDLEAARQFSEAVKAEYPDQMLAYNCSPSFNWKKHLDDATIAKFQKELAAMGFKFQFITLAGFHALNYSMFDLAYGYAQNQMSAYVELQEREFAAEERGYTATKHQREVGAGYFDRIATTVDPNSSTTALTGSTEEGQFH
Method in brief: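 Isocitrate lyase assayed per Dixon–Kornberg in 96-well format. Buffer: 50 mmol/L KH2PO4, 4 mmol/L MgCl2, 4 mmol/L phenylhydrazine, 12 mmol/L cysteine, pH 7.0. Glyoxylate phenylhydrazone read at 324 nm. Compounds added in DMSO, with DMSO-alone inhibition subtracted.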

[12] = test system: HepG2; experiment: Cytotoxicity against human HepG2 cells after 24 hrs by CellTiter-96 cell viability assay; format: functional, cell-based; details: HepG2, 24 h
Method in brief: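 Hep G2 human hepatic cells (passage 12), 10,000 per well, grown 24 h at 37 °C, 5% CO2 in MEM with 1% glutamine, 10% FBS and 1% nonessential amino acids. Compounds in DMSO at eight increasing concentrations, quadruplicate, 24 h at 37 °C. Kit reagent added, 1.5 h at 37 °C, absorbance 490 nm. IC50 is the concentration reducing viability to 50% of control.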

[13] = Selectivity index, ratio of IC50 for human HepG2 cells to MIC for Mycobacterium tuberculosis 331/88 after 14 days; format: functional
Method in brief: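 Cytotoxicity in Hep G2 cells (passage 12), 10,000 cells/well, in MEM with 10% FBS, 1% glutamine and 1% nonessential amino acids. Cells preincubated 24 h, 37 °C, 5% CO2. Compounds in DMSO at eight concentrations in quadruplicate, 24 h. MTS-type reagent added for 1.5 h, A490 read, IC50 taken at 50% viability. SI = this IC50 over the 14-day M. tuberculosis MIC.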

| SMILES | MIC [1] | MIC [2] | MIC [3] | MIC [4] | MIC [5] | MIC [6] | MIC [7] | MIC [8] | MIC [9] | MIC [10] | inhibition [11] | IC50 [12] | Selectivity Index [13] |
| --- | --- | --- | --- | --- | --- | --- | --- | --- | --- | --- | --- | --- | --- |
| COc1cc(Cl)ccc1C(=O)Nc1cc(Br)ccc1O | 125 µM (≈ 44.6 µg/mL) | 125 µM (≈ 44.6 µg/mL) | 62.5 µM (≈ 22.3 µg/mL) | 62.5 µM (≈ 22.3 µg/mL) | 62.5 µM (≈ 22.3 µg/mL) | 62.5 µM (≈ 22.3 µg/mL) | 62.5 µM (≈ 22.3 µg/mL) | 62.5 µM (≈ 22.3 µg/mL) | 62.5 µM (≈ 22.3 µg/mL) | 62.5 µM (≈ 22.3 µg/mL) | 0% | 5.63 µM | 0.05 |
| COc1cc(Cl)ccc1C(=O)Nc1cc(C(F)(F)F)ccc1O | 250 µM (≈ 86.4 µg/mL) | 250 µM (≈ 86.4 µg/mL) | 250 µM (≈ 86.4 µg/mL) | 250 µM (≈ 86.4 µg/mL) | 250 µM (≈ 86.4 µg/mL) | 250 µM (≈ 86.4 µg/mL) | 250 µM (≈ 86.4 µg/mL) | 250 µM (≈ 86.4 µg/mL) | 250 µM (≈ 86.4 µg/mL) | 250 µM (≈ 86.4 µg/mL) | 0% | 25.4 µM | 0.1 |
| COc1cc(Cl)ccc1C(=O)Nc1cc(Cl)c(Cl)cc1O | 500 µM (≈ 173 µg/mL) | 500 µM (≈ 173 µg/mL) | > 1000 µM | > 1000 µM | 250 µM (≈ 86.6 µg/mL) | 500 µM (≈ 173 µg/mL) | 500 µM (≈ 173 µg/mL) | 500 µM (≈ 173 µg/mL) | 250 µM (≈ 86.6 µg/mL) | 250 µM (≈ 86.6 µg/mL) | 0% | 11.5 µM | 0.02 |
| COc1ccc(Cl)cc1C(=O)Nc1ccc(Cl)cc1O | 4 µM (≈ 1.25 µg/mL) | 4 µM (≈ 1.25 µg/mL) | 62.5 µM (≈ 19.5 µg/mL) | 250 µM (≈ 78 µg/mL) | 8 µM (≈ 2.5 µg/mL) | 16 µM (≈ 4.99 µg/mL) | 32 µM (≈ 9.99 µg/mL) | 62.5 µM (≈ 19.5 µg/mL) | 16 µM (≈ 4.99 µg/mL) | 16 µM (≈ 4.99 µg/mL) | 10% | 51.3 µM | 12.83 |
| COc1cc(Cl)ccc1C(=S)Nc1cc(Cl)ccc1O | 62.5 µM (≈ 20.5 µg/mL) | 62.5 µM (≈ 20.5 µg/mL) | 32 µM (≈ 10.5 µg/mL) | 32 µM (≈ 10.5 µg/mL) | 32 µM (≈ 10.5 µg/mL) | 16 µM (≈ 5.25 µg/mL) | 62.5 µM (≈ 20.5 µg/mL) | 125 µM (≈ 41 µg/mL) | 62.5 µM (≈ 20.5 µg/mL) | 125 µM (≈ 41 µg/mL) | 9% | 8.49 µM | 0.14 |
| COc1cc(Cl)ccc1C(=S)Nc1ccc(Cl)cc1O | 16 µM (≈ 5.25 µg/mL) | 32 µM (≈ 10.5 µg/mL) | 32 µM (≈ 10.5 µg/mL) | 32 µM (≈ 10.5 µg/mL) | 16 µM (≈ 5.25 µg/mL) | 16 µM (≈ 5.25 µg/mL) | 32 µM (≈ 10.5 µg/mL) | 62.5 µM (≈ 20.5 µg/mL) | 32 µM (≈ 10.5 µg/mL) | 32 µM (≈ 10.5 µg/mL) | 10% | 5.11 µM | 0.32 |
| COc1ccc(Cl)cc1C(=S)Nc1ccc(Cl)cc1O | 16 µM (≈ 5.25 µg/mL) | 32 µM (≈ 10.5 µg/mL) | 32 µM (≈ 10.5 µg/mL) | 62.5 µM (≈ 20.5 µg/mL) | 32 µM (≈ 10.5 µg/mL) | 16 µM (≈ 5.25 µg/mL) | 32 µM (≈ 10.5 µg/mL) | 62.5 µM (≈ 20.5 µg/mL) | 32 µM (≈ 10.5 µg/mL) | 32 µM (≈ 10.5 µg/mL) | 0% | 4.45 µM | 0.28 |
| COc1cc(Cl)ccc1C(=S)Nc1ccc(Br)cc1O | 16 µM (≈ 5.96 µg/mL) | 32 µM (≈ 11.9 µg/mL) | 32 µM (≈ 11.9 µg/mL) | 32 µM (≈ 11.9 µg/mL) | 16 µM (≈ 5.96 µg/mL) | 16 µM (≈ 5.96 µg/mL) | 32 µM (≈ 11.9 µg/mL) | 62.5 µM (≈ 23.3 µg/mL) | 32 µM (≈ 11.9 µg/mL) | 32 µM (≈ 11.9 µg/mL) | 10% | 3.88 µM | 0.24 |
| COc1ccc(Cl)cc1C(=O)Nc1cc(Br)ccc1O | 8 µM (≈ 2.85 µg/mL) | 8 µM (≈ 2.85 µg/mL) | 62.5 µM (≈ 22.3 µg/mL) | 62.5 µM (≈ 22.3 µg/mL) | 4 µM (≈ 1.43 µg/mL) | 4 µM (≈ 1.43 µg/mL) | 8 µM (≈ 2.85 µg/mL) | 8 µM (≈ 2.85 µg/mL) | 8 µM (≈ 2.85 µg/mL) | 8 µM (≈ 2.85 µg/mL) | 0% | 4.09 µM | 0.51 |
| COc1ccc(Cl)cc1C(=S)Nc1cc(C(F)(F)F)ccc1O | 32 µM (≈ 11.6 µg/mL) | 32 µM (≈ 11.6 µg/mL) | 62.5 µM (≈ 22.6 µg/mL) | 62.5 µM (≈ 22.6 µg/mL) | 16 µM (≈ 5.79 µg/mL) | 32 µM (≈ 11.6 µg/mL) | 62.5 µM (≈ 22.6 µg/mL) | 62.5 µM (≈ 22.6 µg/mL) | 32 µM (≈ 11.6 µg/mL) | 32 µM (≈ 11.6 µg/mL) | 8% | 5.86 µM | 0.18 |
| COc1cc(Cl)ccc1C(=O)Nc1ccc(Br)cc1O | 125 µM (≈ 44.6 µg/mL) | 125 µM (≈ 44.6 µg/mL) | 125 µM (≈ 44.6 µg/mL) | 125 µM (≈ 44.6 µg/mL) | 125 µM (≈ 44.6 µg/mL) | 125 µM (≈ 44.6 µg/mL) | 125 µM (≈ 44.6 µg/mL) | 125 µM (≈ 44.6 µg/mL) | 125 µM (≈ 44.6 µg/mL) | 125 µM (≈ 44.6 µg/mL) | 0% | 46.6 µM | 0.37 |
| COc1ccc(Cl)cc1C(=S)Nc1cc(Br)ccc1O | 16 µM (≈ 5.96 µg/mL) | 32 µM (≈ 11.9 µg/mL) | 32 µM (≈ 11.9 µg/mL) | 32 µM (≈ 11.9 µg/mL) | 16 µM (≈ 5.96 µg/mL) | 8 µM (≈ 2.98 µg/mL) | 16 µM (≈ 5.96 µg/mL) | 16 µM (≈ 5.96 µg/mL) | 16 µM (≈ 5.96 µg/mL) | 32 µM (≈ 11.9 µg/mL) | 8% | 8.74 µM | 0.55 |
| COc1cc(Cl)ccc1C(=S)Nc1cc(Cl)c(Cl)cc1O | 32 µM (≈ 11.6 µg/mL) | 32 µM (≈ 11.6 µg/mL) | 62.5 µM (≈ 22.7 µg/mL) | 62.5 µM (≈ 22.7 µg/mL) | 16 µM (≈ 5.8 µg/mL) | 16 µM (≈ 5.8 µg/mL) | 32 µM (≈ 11.6 µg/mL) | 62.5 µM (≈ 22.7 µg/mL) | 32 µM (≈ 11.6 µg/mL) | 62.5 µM (≈ 22.7 µg/mL) | 0% | 3.16 µM | 0.1 |
